From PubChem BioAssay
Most compounds without a hit are left out; they make up all but 2% or so of the library.
CTSL1 counter: Fasciola hepatica cathepsin L1 inhibitors, primary screen, counter-screen for PFM18AAP inhibitor project, biochemical, QFRET, fluorogenic peptide substrate | recombinant F. hepatica cathepsin L1, Z-Leu-Arg-MCA fluorescence | inhibition, % at 5.96 µM | hit rate 0.49% among 300,000 | AID 1906, 2009;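 active = inhibition above the mean of all tested compounds plus 3 SD, set per screening campaign, cut at about 17% in these data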;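 also: 0% = plate median of test compound wells and 100% = 1 µM Z-Phe-Ala-diazomethylketone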
PAD4 inh: human PAD4 inhibitors, primary screen, biochemical, fluorescence polarization, 1536-well format. hit rate 0.41% among 330,000. recombinant PAD4, RCA probe fluorescence polarization. inhibition, % at 6.36 µM;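 active = percent inhibition above a cutoff equal to the mean of all tested compounds plus 3 SD, cut at about 15% in these data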;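 also: 0% = PAD4 with RCA probe and DMSO and 100% = probe without PAD4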
GSTO1 counter: inhibitors of recombinant GSTO1, primary screen, counter-screen for RBBP9 inhibitor project, biochemical, fluorescence polarization. hit rate 1.1% among 300,000. Glutathione S-transferase omega-1 (Homo sapiens), P78417. inhibition, % at 5.96 µM. activity-based probe fluorescence polarization;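 active = inhibition above the campaign mean inhibition plus 3 SD, cut at about 35% in these data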;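 also: 0% = GSTO1-1 with DMSO and 100% = wells lacking GSTO1-1 enzyme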
UCH37 DUB inh: inhibitors of human UCH37 deubiquitinase, primary screen, biochemical, Ub-AMC cleavage, fluorescence | Ubiquitin carboxyl-terminal hydrolase isozyme L5 (Homo sapiens), Q9Y5K5 | purified proteasome/UCH37 | inhibition, % (no concentration beside the values) | hit rate 0.33% among 330,000;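 active = mean inhibition over replicate wells above about 20%, limit read from the data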;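 also: 0% = compound-free wells with enzyme and 100% = wells lacking proteasome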
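assay system = human UCH37 enzyme supplied as purified proteasome complex | amount = proteasome at 0.15 nM in the dispensed enzyme solution | schedule = 30 min compound-proteasome preincubation then 25 min substrate reaction, room temperature | measured by = fluorescence, ex 355 nm, em 460 nm | benchmarks = no-proteasome wells (full inhibition) and compound-free wells (no inhibition)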
PP5 primary: PP5 phosphatase inhibitors, primary screen, biochemical, fluorescence | inhibition, % at 6.7 µM | hit rate 0.18% among 320,000 | purified PP5c, OMFP substrate fluorescence | Serine/threonine-protein phosphatase 5 (Homo sapiens), P53041;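 active = inhibition above the campaign's mean inhibition across all tested compounds plus 3 SD, cut at about 9.5% in these data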;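 also: 0% = DMSO only and 100% = 100 µM cantharidin control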
Target sequence (P53041 whole entry, looked up): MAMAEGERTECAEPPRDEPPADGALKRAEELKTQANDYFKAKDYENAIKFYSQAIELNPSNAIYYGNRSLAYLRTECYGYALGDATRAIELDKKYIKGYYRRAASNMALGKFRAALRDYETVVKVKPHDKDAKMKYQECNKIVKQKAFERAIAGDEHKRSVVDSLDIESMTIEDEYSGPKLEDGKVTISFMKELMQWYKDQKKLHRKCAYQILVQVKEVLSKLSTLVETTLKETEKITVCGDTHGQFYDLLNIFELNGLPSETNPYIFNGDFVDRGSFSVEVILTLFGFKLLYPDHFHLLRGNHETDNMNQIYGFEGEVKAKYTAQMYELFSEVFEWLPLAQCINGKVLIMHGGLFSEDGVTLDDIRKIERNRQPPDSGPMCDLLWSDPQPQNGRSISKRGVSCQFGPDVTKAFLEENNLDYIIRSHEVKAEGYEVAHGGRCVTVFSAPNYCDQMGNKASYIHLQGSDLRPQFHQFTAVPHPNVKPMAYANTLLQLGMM
Apaf1 inhib: inhibitors of human Apaf-1 apoptosome, primary screen, biochemical, DEVD-Rh110 fluorescence, uHTS; inhibition, % at 20 µM; AID 489030, 2010; reconstituted apoptosome caspase-3 activity; hit rate 0.71% among 330,000; active = inhibition of at least 40% at 20 µM;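 also: plate controls were DMSO wells for no effect and DEVD-CHO caspase inhibitor wells for full effect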
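detection = Rh110 fluorescence intensity | test system = biochemical Apaf-1 apoptosome reconstitution | also added = cytochrome c and DEVD-Rh110 substrate | schedule = 30 min plus 50 min, RT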
GSTO1 confirm: GSTO1 inhibitor hit confirmation, counter-screen for RBBP9 inhibitor project, biochemical, fluorescence polarization, triplicate. shares compounds with GSTO1 counter. recombinant GSTO1, probe fluorescence polarization. inhibition, % at 5.96 µM. hit rate 54% among 2,400. AID 2176, 2009;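 active = inhibition above the primary screen's cutoff, its mean inhibition plus 3 SD, cut at about 35% in these data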;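 also: loss of polarization as inhibitors block binding of rhodamine sulfonate ester activity probe; 0% = GSTO1 with DMSO and 100% = wells lacking GSTO1 enzyme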
PP5 conf: PP5 phosphatase inhibitors, confirmation, biochemical, fluorescence, human. hit rate 22% among 460. Purified PP5, fluorogenic phosphatase substrate. inhibition, % at 6.7 µM. AID 2331, 2010. shares compounds with PP5 primary; in the data active = inhibition above about 9.5%
PP1 inh counter: PP1 phosphatase inhibitors, counter-screen for PP5 inhibitor project, biochemical, fluorescence, triplicate. shares compounds with PP5 primary. PP1 enzyme, fluorescent phosphatase substrate. inhibition, % at 6.7 µM. hit rate 4% among 460. AID 2355, 2010; in the data active = inhibition above about 16%
PAD4 confirm: human PAD4 inhibitors, confirmation, biochemical, fluorescence polarization; shares compounds with PAD4 inh; inhibition, % at 6.36 µM; recombinant PAD4, RCA probe fluorescence polarization; hit rate 28% among 1,200;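 active = mean inhibition across replicates above the hit cutoff set by the earlier primary screen, cut at about 15% in these data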;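 also: inhibitors block active-site labeling by the probe so polarization falls; 0% = PAD4 with probe and DMSO and 100% = probe without PAD4 enzyme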
Apaf-1 inh conf2: Apaf-1 inhibitors, single-dose retest, confirmation, biochemical, fluorescence, DEVD-Rh110, 20 µM; shares compounds with Apaf1 inhib; reconstituted apoptosome, caspase-3 DEVD-Rh110 fluorescence; inhibition, % at 20 µM; hit rate 25% among 1,800; AID 504614, 2011;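 active = mean inhibition of at least 40% at 20 µM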;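 also: plate controls were DMSO wells for no effect and DEVD-CHO caspase inhibitor control wells for full effect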
Rh110 quench: Rh110 fluorescence interference by putative Apaf-1 inhibitors, confirmation, artefact control for Apaf-1 inhibitor project, biochemical, 20 µM; shares compounds with Apaf1 inhib; quenched caspase reaction; activation (fluorescence interference), % at 20 µM; 1,800 tested, under 10 active;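 active = signal rise of 40% or more at 20 µM, treated as a fluorescence artifact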
Apaf1 inh interf: fluorescence interference of Apaf-1 inhibitor hits, dose response, artefact control for Apaf-1 inhibitor project | shares compounds with Apaf1 inhib | fluorescence interference counterscreen, Apaf-1 assay format | IC50, µM | 460 tested, under 10 active; call rule not given here
* = called active by the depositor; i = inactive; / = no result shown.

SMILES	CTSL1 counter	PAD4 inh	GSTO1 counter	UCH37 DUB inh	PP5 primary	Apaf1 inhib	GSTO1 confirm	Apaf-1 inh conf2	Rh110 quench	Apaf1 inh interf	others
COc1cccc(C(c2c(C)[nH]n(-c3ccccc3)c2=O)c2c(C)[nH]n(-c3ccccc3)c2=O)c1OC	2	72*	64*	9	1	97*	31	31	6	/	PAD4 confirm=3
C=CCn1c(N)c(C(=O)NCC2CCCO2)c2nc3ccccc3nc21 (configuration not stated)	-4	12	80*	i	5	78*	5	11	-187	/
COC(=O)CCC(=O)OC1(C)C(=O)C2=CN(C3CC3)C(c3ccc(OC)cc3)=CC2=C(Br)C1=O (configuration not stated)	1	-7	63*	3	11*	61*	24	56*	1	>100	PP5 conf=37*;PP1 inh counter=12
CC(=O)N1N=C(c2ccc(Cl)cc2)CC1c1ccco1 (configuration not stated)	0	3	14	3	0	4	/	/	/	/
Cc1ccc(S(=O)(=O)NN=Cc2ccccc2OCc2ccccc2)cc1	/	/	/	1	/	/	/	/	/	/
Nc1ccc2nn(-c3ccc(F)cc3)nc2c1	-1	-4	43*	i	0	88*	48*	24	-4	/
COc1cccc2c1C(=O)c1c(O)c3c(c(O)c1C2=O)C[C@@](O)(C(=O)CO)C[C@@H]3O[C@H]1C[C@H](N)[C@H](O)[C@H](C)O1	0	58*	45*	5	0	58*	32	61*	0	>100	PAD4 confirm=68*
CC(=NNS(=O)(=O)c1cc(C)ccc1C)c1c[nH]c2ccccc12	/	/	/	7	/	/	/	/	/	/
CSc1ccc(C=NN2CCN(C)CC2)cc1	/	/	/	1	/	/	/	/	/	/
CSc1nncc(/C(C)=N\Nc2ccccc2)n1	3	-7	38*	/	4	70*	6	8	-7	/
Clc1ccc(CN2CCN(N=Cc3ccco3)CC2)cc1	/	/	/	2	/	/	/	/	/	/
O=C(Cc1ccccc1Cl)NC1(O)C(=O)c2ccccc2C1=O	26*	14	67*	/	4	89*	67*	65*	1	>100
COc1ccc(C=NNC(=O)c2cccnc2)cc1CN1CCN(c2ccc(F)cc2)CC1	/	/	/	0	/	/	/	/	/	/
CC(=NNC(=S)Nc1ccc(C(C)C)cc1)c1ccc2c(c1)OCO2	/	/	/	2	/	/	/	/	/	/
CCn1c2ccccc2c2cc(NC(=O)COC(=O)c3ccccc3F)ccc21	-2	-4	3	-1	-1	-4	/	/	/	/
O=C1C(Cl)=C(N2CCC(C(=O)O)CC2)C(=O)c2ccccc21	7	20*	80*	78*	3	75*	79*	53*	2	>100	PAD4 confirm=15*
O=C(NN=Cc1sc2ccccc2c1O)c1cccc2ccccc12	/	/	/	5	/	/	/	/	/	/
Oc1ccc(Br)cc1CNc1cccc2cccnc12	-4	-8	46*	/	1	90*	6	48*	8	>100
COc1ccc(OCc2nnc(SCC(=O)Nc3ccc(C)cc3)o2)cc1	-8	-2	-1	1	-1	14	/	/	/	/
COc1cc(Br)c(C(=O)c2nccc3cc(OC)c(OC)cc23)cc1OC	103*	73*	94*	/	14*	89*	90*	79*	3	>100	PP5 conf=43*;PP1 inh counter=6;PAD4 confirm=59*
O=c1[nH]nc(CNc2ccc(O)cc2)c2ccccc12	-8	55*	82*	4	8	94*	-2	4	0	/	PAD4 confirm=3
COC(=O)NN=Cc1ccccc1OCc1ccccc1	/	/	/	3	/	/	/	/	/	/
CC/C(=N/Nc1ccccc1C)c1cnnc(SC)n1	1	-4	44*	/	4	41*	2	2	-8	/
CCCCn1c(NC(=O)CC)c(C#N)c2nc3ccccc3nc21	1	-4	8	-162	2	11	/	/	/	/
CC(C)(C)c1ccc(S(=O)(=O)/N=C2\C=C(NS(=O)(=O)c3ccccc3)C(=O)c3ccccc32)cc1	-4	2	71*	/	2	46*	67*	53*	4	>100
CCOC(=O)c1c(NC(=O)c2ccco2)n(C2CCCCC2)c2nc3ccccc3nc12	0	15*	62*	-78	5	88*	86*	36	1	/	PAD4 confirm=25*
Oc1c(Br)cc(C=Nc2ccc3nc(-c4ccccc4)[nH]c3c2)c(O)c1Br	4	37*	53*	-82	2	65*	42*	38	1	/	PAD4 confirm=10
C/C(=N/NC(=O)Cc1cc(=O)[nH][nH]1)c1ccc([N+](=O)[O-])cc1	4	-10	57*	/	1	55*	6	8	-6	/
